Experiments:
[1] = biological target: T1, Histamine H3 receptor (Homo sapiens, UniProt Q9Y5N1); assay: Displacement of [125I]iodoproxyfan from human recombinant histamine H3 receptor expressed in CHO-K1 cells; type: cell-based
In short: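 Stably transfected CHO-K1 cells washed and harvested in PBS, homogenized in ice-cold 50 mmol/L Na2HPO4/KH2PO4 pH 7.5. Membranes pelleted at 23,000g. Membranes incubated 60 min at 25 °C with 25 pmol/L [125I]iodoproxyfan ± competitor, in triplicate. Stopped by ice-cold medium and filtration through PEI-soaked glass fibre filters; gamma counting. Nonspecific binding defined with imetit. Ki by Cheng-Prusoff; mean of at least triplicate experiments.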

[2] = test system: Mus musculus; assay: Antagonist activity at histamine H3 receptor in po dosed Swiss mouse cerebral cortex assessed as Ntau-methylhistamine level after 90 mins by radioimmunoassay; type: functional; conditions: 1.5 h
In short: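 Swiss mice fasted 24 h, then dosed orally. Decapitated 90 min later; cerebral cortex homogenized in 10 vol ice-cold 0.4 M perchloric acid. Nτ-methylhistamine measured by radioimmunoassay. Response related to the maximal rise produced by ciproxifan 3 mg/kg po. At least triplicate experiments; ED50 calculated as mean with SEM.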

[3] = biological target: T1, Histamine H3 receptor
[4] = biological target: T1, Histamine H3 receptor; assay: Displacement of [3H](R)-alpha-methylhistamine from human histamine H3 receptor expressed in rat C6 cells; type: cell-based

T1 sequence (Q9Y5N1 whole entry): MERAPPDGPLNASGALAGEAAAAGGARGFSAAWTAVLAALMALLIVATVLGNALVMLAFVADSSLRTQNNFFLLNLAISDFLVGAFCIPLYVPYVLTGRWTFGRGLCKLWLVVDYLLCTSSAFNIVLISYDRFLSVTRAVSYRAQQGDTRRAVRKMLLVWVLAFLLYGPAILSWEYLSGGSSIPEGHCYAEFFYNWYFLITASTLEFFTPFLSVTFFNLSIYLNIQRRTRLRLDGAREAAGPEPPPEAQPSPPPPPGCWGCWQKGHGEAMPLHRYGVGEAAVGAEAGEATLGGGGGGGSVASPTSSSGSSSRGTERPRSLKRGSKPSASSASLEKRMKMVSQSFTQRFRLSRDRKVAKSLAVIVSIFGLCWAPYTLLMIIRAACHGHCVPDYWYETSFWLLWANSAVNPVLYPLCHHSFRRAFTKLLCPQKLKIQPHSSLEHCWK

Row | Ki ([1]; read-out: Ki) [nM] | SMILES | ED50 [2] [mg/kg] | further results
1 | 274 | CCCCC1CCN(CCCOCCCc2ccccc2)CC1 | > 10 | 
2 |  | Clc1ccc(CCCOCCCN2CCCCC2)cc1 [PITOLISANT] | 1.6 | 
3 | 326 | c1ccc(CCCOCCCN2CCC(Cc3ccccc3)CC2)cc1 | > 10 | 
4 | 176 | Clc1ccc(OCCN2CCC(N3CCCCC3)CC2)cc1 |  | 
5 |  | CNC(=O)c1ccc(Oc2ccc3c(c2)CCN(C2CCC2)CC3)nc1 |  | pKb [3]: 9.3
6 |  | C[C@H]1[C@H]2CC[C@H]3[C@@H]4CC=C5C[C@@H](N(C)C)CC[C@]5(C)[C@H]4CC[C@]23CN1C [CONESSINE] |  | Ki ([1]; read-out: pKi (converted)): 5.01 nM
7 | 393 | c1ccc(CCCOCCCN2CCC3CCCCC3C2)cc1 (centres undefined) | > 10 | 
8 |  | c1ccc(COCCCc2c[nH]cn2)cc1 [PROXYFAN] | > 10 | Ki ([1]; read-out: pKi (converted)): 2.51 nM
9 | 300 | Cc1ccc(OCCN2CCC(N3CCCCC3)CC2)cc1 |  | 
10 | 100 | CC(C)(C)c1ccc(OCCCN2CCC(N3CCCCC3)CC2)cc1 | > 20 | 
11 | 132 | COc1cccc(OCCN2CCC(N3CCCCC3)CC2)c1 |  | 
12 | 249 | CCCC1CCN(CCCOCCCc2ccccc2)CC1 | > 10 | 
13 | 560 | c1ccc(CCCOCCCN2CCc3ccccc3C2)cc1 | > 10 | 
14 | 164 | FC(F)(F)c1cccc(OCCN2CCC(N3CCCCC3)CC2)c1 |  | 
15 | 235 | Clc1cccc(OCCN2CCC(N3CCCCC3)CC2)c1 |  | 
16 |  | c1ccc(CCCOCCCN2CCCCC2)cc1 | 3.7 | Ki ([1]; read-out: pKi (converted)): 3.16 nM; Ki [4]: 3.1 nM
17 | > 10000 | COc1cccc(OCCCN2CCC(N3CCCCC3)CC2)c1 | > 20 | 
18 | 165 | Clc1ccc(OCCCN2CCC(N3CCCCC3)CC2)cc1 | > 20 | 

Source: ChEMBL document CHEMBL1152124, “Piperidine variations in search for non-imidazole histamine H(3) receptor ligands” (Bioorg Med Chem, 2008)
